Assay outcomes as filed in PubChem.
This is a sample that favours compounds with a hit; in the whole collection about 3.2% have one here.
PRMT1 FP inh = PRMT1 (human) inhibition, primary screen. Q99873. recombinant PRMT1, activity-based probe fluorescence polarization. inhibition, % at 2.79 µM. 1.3% of 370,000 active;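 active = inhibition above about 21% made by adding two undisclosed values, limit read from the data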
ABHD4 inh = inhibits mouse alpha/beta hydrolase domain 4; purified mABHD4, FP-Rh probe fluorescence polarization; Q8VD66; inhibition, % at 8.92 µM; 0.54% of 370,000 active;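 active = inhibition exceeding the mean over every tested compound plus 3 SD, cut at about 30% in these data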;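 also: 0% = plate median of compound wells and 100% = S159A mutant with DMSO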
Target sequence (Q8VD66 whole entry, looked up, the tested form may be a part): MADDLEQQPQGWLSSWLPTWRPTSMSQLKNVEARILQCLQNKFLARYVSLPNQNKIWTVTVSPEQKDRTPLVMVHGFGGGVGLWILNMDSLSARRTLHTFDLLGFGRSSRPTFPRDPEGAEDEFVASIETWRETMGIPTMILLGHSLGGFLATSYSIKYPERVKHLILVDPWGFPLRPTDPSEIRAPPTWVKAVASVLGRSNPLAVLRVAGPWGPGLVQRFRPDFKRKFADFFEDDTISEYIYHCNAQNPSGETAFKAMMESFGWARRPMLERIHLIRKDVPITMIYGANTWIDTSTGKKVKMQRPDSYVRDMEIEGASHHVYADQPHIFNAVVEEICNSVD
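Doses – 8.92 µM, single dose · Material – wild-type mouse ABHD4 protein · Replication – single well per compound (singlicate) · Measure – percent inhibition of probe binding, normalized to plate controls · Schedule – 45 min compound pre-incubation plus 60 min probe step, 25 °C · Detection – fluorescence polarization with parallel and perpendicular emission, 525/598 nm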
rCAG binder = molecules binding r(CAG) RNA repeats; r(CAG) RNA repeat, TO-PRO-1 dye displacement fluorescence; inhibition, % at 3 µM; 1.3% of 370,000 active; AID 651821;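 active = inhibition above the plate cutoff, the mean of all test compounds on that plate plus 3 SD, cut at about 35% in these data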;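 also: 0% = DMSO alone and 100% = 100 µM mitoxantrone as full dye displacement; higher means more dye released from RNA so lower well fluorescence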
DAGLB inhibitor = blocks human DAGLB lipase activity. Q8NCG7. HEK293T DAGLB membrane lysate, EnzChek fluorogenic substrate. inhibition, % at 5.17 µM. 0.059% of 340,000 active; in the data active = inhibition above about 34%;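 also: 0% = enzyme with vehicle and 100% = wells lacking enzyme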
HTRA1 inh = HTRA1 (human) protease inhibition. Q92743. recombinant HTRA1, FP-rhodamine activity-based probe, fluorescence polarization. inhibition, % at 5.96 µM. 0.5% of 340,000 active. AID 504803; in the data active = inhibition above about 36%;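 also: 0% = enzyme with DMSO and 100% = wells lacking enzyme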
LEDGF integ inh = blocks HIV-1 LEDGF/p75-dependent DNA integration. TR-FRET IN-LEDGF/p75 DNA integration, Eu/Cy5. inhibition, % at 3.7 µM. 0.64% of 370,000 active;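 active = inhibition above the screen-wide mean plus 3 SD, cut at about 13% in these data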;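 also: signal is the Cy5 over europium emission ratio at 671 and 618 nm; 0% = plate median of compound wells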
mABHD4 conf = ABHD4 (mouse) inhibition, FP confirmation; shares compounds with ABHD4 inh; purified mABHD4, FP-Rh probe fluorescence polarization; inhibition, % at 8.92 µM; 55% of 1,800 active; AID 720658;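 active = mean inhibition across replicates above the hit cutoff set in the primary screen, cut at about 30% in these data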;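 also: 0% = wild-type ABHD4 with DMSO and 100% = catalytically dead S159A mutant with DMSO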
An asterisk follows results filed as active; i = inactive; x = no result given.

SMILES | PRMT1 FP inh | ABHD4 inh | rCAG binder | DAGLB inhibitor | HTRA1 inh | LEDGF integ inh | mABHD4 conf
COc1ccccc1NS(=O)(=O)c1ccc(O)c(C(=O)OCC(=O)N2c3ccccc3CC2C)c1 (configuration not stated) | -1 | 35* | 15 | 0 | -13 | 1 | 29
COc1cccc(OC)c1OC(=O)/C=C/c1ccc(C)o1 | 16 | -1 | 3 | 0 | 3 | -1 | x
Nc1cc(Cl)nc(N/N=C/c2c(O)ccc3ccccc23)n1 | 2 | 32* | 29 | 3 | 29 | -2 | 27
COc1cccc(-n2nnc3c(=O)n(CC(=O)N4CCC(Cc5ccccc5)CC4)cnc32)c1 | 2 | 0 | 3 | 3 | -4 | 1 | x
CN(Cc1ccccc1)S(=O)(=O)c1nnc(NC(=O)c2ccccc2)s1 | -1 | -4 | 16 | 4 | -5 | 2 | x
O=C(O)CCCCCn1c(SCC(=O)c2ccc(O)c(O)c2)nc2ccsc2c1=O | 24* | 34* | 24 | 3 | 9 | 6 | 36*
COc1cccc(NC(=O)CNC(=O)[C@@H]2Cc3ccccc3CN2C(=O)OC(C)(C)C)c1 | 3 | 5 | -5 | -2 | 3 | 0 | x
Cc1nc(C(=O)N2CCCC(N3CCN(c4ccccc4C)CC3)C2)cs1 (configuration not stated) | -3 | 3 | -6 | 3 | -1 | -2 | x
CC(=O)Nc1ccc2nc3c(=O)n(C)c(=O)n(C)c3nc2c1 | 19 | 10 | -2 | -1 | 10 | 5 | x
O=C(N/N=C/C=C/c1ccco1)c1ccncc1 | 3 | 7 | 8 | 3 | 10 | 0 | x
COc1cc(/C=N/NC(=O)Nc2ccccc2)ccc1OC(C)=O | -1 | 0 | -4 | 0 | 8 | 2 | x
COCCNC(=O)CN1CCN(Cc2cccc(Cl)c2)C1=O | 1 | -2 | 2 | 2 | 4 | 1 | x
O=C1Cc2cc(S(=O)(=O)N3CCN(c4ccc(C(=O)O)cc4)CC3)ccc2N1 | 11 | 33* | 24 | x | x | -4 | 10
CCOC(=O)N1CCc2cc(OC)c(OC)c3c2c1cc1cc(OC)c(OC)cc13 | 6 | 63* | 14 | 2 | 10 | -1 | 69*
CCN(CC)c1ccc(C(=C2C=CC(=[N+](CC)CC)C=C2)c2ccccc2)cc1 | 0 | 71* | 12 | -13 | 20 | 1 | 103*
CCOc1cc(C(=O)NCC(C)(C)CNC(=O)c2cc(OCC)c(OCC)c(OCC)c2)cc(OCC)c1OCC | -5 | 36* | -2 | x | x | 0 | 34*
CC(C)(C)OC(=O)NCCc1nnc(SCC(=O)c2ccc(Cl)cc2)o1 | 0 | 2 | -8 | -3 | 1 | -5 | x
Cc1ccccc1-c1cc2nc(NCc3ccncc3)n(C)c(=O)c2s1 | 3 | -15 | 4 | x | x | 4 | x
Cc1cc(NCc2ccccn2)n2ncc(-c3ccc(Cl)cc3)c2n1 | -2 | 48* | 4 | x | x | -2 | 64*
C=CCNC(=O)C(C)N1C(=O)c2ccccc2C1=O (configuration not stated) | -3 | 1 | 1 | -5 | -5 | -2 | x
CCOC(=O)c1c(C)n(-c2ccc(C)cc2)c2c(C(C(C)=O)C(=O)O)c(Br)c(O)c(O)c12 (configuration not stated) | 21 | 41* | 11 | 3 | 34 | 2 | 31*
N[C@@H](Cc1cc(I)c(O)c(I)c1)C(=O)O | 19 | 51* | 21 | 19 | 31 | 7 | 80*
OCCCn1c(-c2ccccc2)csc1=Nc1ccccc1 | 3 | 0 | -3 | 1 | -5 | -6 | x
O=C(c1cccc(S(=O)(=O)Nc2ccccc2Cl)c1)N1CCCCCC1 | 0 | 4 | 10 | 0 | -6 | -2 | x
Oc1ccccc1N=Cc1sc2ccccc2c1Cl | 6 | 32* | -1 | 0 | 6 | 6 | -6
N#CCC(=O)Nc1ccc(C(=O)OCC(=O)Nc2ccccc2Sc2ccccc2)cc1 | 1 | 52* | 18 | x | x | -7 | -77
O=C(CSC1=NNC(c2ccccn2)S1)Nc1ccc(C(F)(F)F)cc1 (configuration not stated) | 24* | 39* | 12 | -8 | 20 | 0 | -9
O=C(NC1CCCc2c1cnn2-c1cc(F)cc(F)c1)c1ccc[n+]([O-])c1 (configuration not stated) | 6 | 0 | -6 | 1 | 1 | -6 | x
Nc1ccc(-c2c3ccc(=O)cc-3oc3cc(O)ccc23)cc1C(=O)O | 71* | 30* | i | -268 | 28 | 4 | 40*
